# This is a sample that favours compounds with a hit; in the whole collection about 3.9% have one here.
# Jurkat NFkB inh = lowers PMA/ionomycin-induced NF-kB signal in Jurkat cells; PMA/ionomycin-induced NF-kB luciferase reporter, luminescence; inhibition, % at 4 µM; hit rate 0.53% among 330,000; in the data active = inhibition above about 50%
# CHOP UPR activ = activators of apoptotic arm of unfolded protein response (CHOP); activation, % at 10 µM; AID 449763; CHO-CHOP luciferase reporter, UPR activation, luminescence; percent of tunicamycin response over DMSO baseline; hit rate 0.34% among 330,000;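 active = at 10 µM dose, activation of 40% or more, normalized to positive control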;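 also: 100% = tunicamycin at 10 µg/mL and 0% = DMSO alone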
#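 Assay system: CHO-CHOP cells, stable luciferase reporter of PERK-eIF2a-CHOP signalling / Buffer or medium: F12 plus 10% serum / Compound dosing: one dose, 10 µM in 0.5% DMSO / Times: 6 h compound treatment, 37 °C / Technique: luciferase luminescence / Read-out: % reporter activation, DMSO baseline versus tunicamycin full activation / Benchmarks: tunicamycin and DMSO controls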
# CHOP inhibitor = blocks CHOP induction under ER stress | CHO-K1 CHOP-promoter luciferase, tunicamycin-induced, 15-18 h | inhibition, % at 10 µM | hit rate 3.8% among 220,000 | AID 2732;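 active = compounds that reduced the stress-induced luciferase reporter signal by more than about 70% of percent inhibition, limit read from the data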;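 also: 0% = tunicamycin plus vehicle and 100% = wells without tunicamycin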
# 697 NFkB inh = inhibitors of the PMA/ionomycin-induced NF-kB reporter in 697 B cells; AID 435022; inhibition, % at 4 µM; 697 B-cell NF-kB luciferase reporter, 16 h; hit rate 0.33% among 330,000; in the data active = inhibition above about 35%
# XBP1 UPR activ = adaptive UPR (XBP1) activation | activation, % at 20 µM | CHO-XBP1 luciferase reporter, IRE1-XBP1 UPR activation, luminescence; percent of tunicamycin response, DMSO as zero | hit rate 0.33% among 330,000 | AID 463104;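 active = versus positive control, 20 µM dose yields 30% or more activation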;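 also: 100% = tunicamycin at 10 µg/mL and 0% = DMSO only wells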
#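 Material – CHO cell line with stable XBP1 luciferase reporter · Buffer or medium – F12 plus 10% FBS · Compound – single point, 20 µM final compound, 1% DMSO · Schedule – 16-18 h cell attachment at 37 °C, then 6 h compound exposure · Signal – Steady-Glo luminescence read · Benchmarks – high control tunicamycin 10 µg/mL final, low control DMSO vehicle only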
# Gli-Sufu block = blocks Gli-Sufu signaling in a luciferase reporter | hit rate 0.74% among 340,000 | inhibition, % at 5 µM | AID 588413 | Sufu-KO-LIGHT fibroblasts, Gli luciferase reporter luminescence;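 active = inhibition above about 55%, limit read from the data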;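 also: 0% = DMSO-treated cells and 100% = wells with medium but no cells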
# XBP1 UPR conf = confirmation of adaptive unfolded protein response (XBP1) activators. activation, % at 20 µM. CHO-XBP1 IRE1-XBP1 luciferase reporter, luminescence. AID 485299. shares compounds with XBP1 UPR activ. hit rate 63% among 1,000;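 active = reporter signal at least 30% of the positive control's activation in two or more of four replicate wells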;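 also: plate controls were DMSO negative control for no effect and tunicamycin 10 µg/mL positive control for full effect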
# Gli antag conf = confirmation of Gli-SUFU pathway antagonists. shares compounds with Gli-Sufu block. Sufu-KO-LIGHT cells, Gli luciferase reporter, luminescence. AID 602428. inhibition, % at 5 µM. hit rate 40% among 2,500;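 active = mean inhibition at 5 µM reaching about 45%, limit read from the data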;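 also: plate controls were DMSO-treated cells for no effect and wells lacking cells for full effect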
# Gli cytotox = counter-screen for Gli-SUFU antagonists: cytotoxicity | shares compounds with Gli-Sufu block | Sufu-KO-LIGHT cells cytotoxicity, ATP luminescence | cytotoxicity, % at 5 µM | hit rate 32% among 2,500 | AID 651994;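 active = mean cytotoxicity at 5 µM above about 25%, limit read from the data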;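 also: cells exposed to compound overnight for roughly 16 to 18 hours; plate controls were DMSO wells with cells for no effect and medium without cells for full effect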
# Wnt3a cs = inhibits Wnt3a reporter, counter-screen for Gli-SUFU antagonists | hit rate 20% among 2,500 | Wnt-LIGHT cells, Wnt3a-driven luciferase reporter, luminescence | shares compounds with Gli-Sufu block | inhibition, % at 6.25 µM;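 active = mean inhibition above about 25%, limit read from the data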
# Starred values were filed as active, the others as inactive; / = no result given.
SMILES,Jurkat NFkB inh,CHOP UPR activ,CHOP inhibitor,697 NFkB inh,XBP1 UPR activ,Gli-Sufu block,Gli antag conf,Gli cytotox,Wnt3a cs,others
Cc1ccc(S(=O)(=O)N2CCC(=O)N(CCOCc3ccc(C(F)(F)F)cc3)CC2)cc1,27,4,59,-24,0,52,30,13,-29,
COC(=O)c1ccc(NC(=O)CN2C(=O)c3ccccc3S2(=O)=O)cc1,-5,0,/,-7,-4,-7,/,/,/,
Cc1ccc(C2CC(C(F)(F)F)n3nc(C(=O)NCc4c(C)nn(C)c4C)c(Cl)c3N2)cc1 (stereo not drawn),36,2,57,-29,-3,54,54*,32*,11,
Cc1cccc2cc(C(c3nnnn3Cc3ccccc3)N3CCCc4ccccc43)c(=O)[nH]c12 (stereo not drawn),-4,11,77*,-1,76*,0,/,/,/,XBP1 UPR conf=28*
CN1Cc2c(N3CCOCC3)nc3sc(C(=O)c4ccc(Br)cc4)c(N)c3c2CC1(C)C,28,8,-10,19,38*,-4,/,/,/,XBP1 UPR conf=63*
COc1cc(C(=O)N2CCN(c3ncnc4sc(C)c(C)c34)CC2)cc(OC)c1OC,27,2,/,-17,-3,57*,54*,31*,-22,
COc1ccc(S(=O)(=O)Nc2ccccc2Cl)cc1NC(C)=O,11,-1,-7,18,-4,52,12,-2,0,
O=C(Nc1ccccc1Cl)C1CC(=O)N(Cc2ccco2)C1 (stereo not drawn),12,3,/,18,-1,5,/,/,/,
O/N=C/c1cccc[n+]1CCCCCC[n+]1ccccc1/C=N/O,2,-2,/,-3,-3,-14,/,/,/,
Cc1cc(N2CCN(c3nc(-c4ccc([N+](=O)[O-])cc4)cs3)CC2)c2ccccc2n1,16,9,82*,-1,68*,63*,32,19,-5,XBP1 UPR conf=39*
O=C(COC(=O)c1ccc2[nH]c3c(c2c1)CCCC3)Nc1ccccc1Cl,3,-2,-29,5,52*,51,47*,7,-23,XBP1 UPR conf=66*
O=C(N/N=C/c1ccccc1)c1ccco1,-3,4,-48,-33,-1,-20,/,/,/,
CC1Cc2ccccc2N1C(=O)C1CCCN1S(=O)(=O)c1ccc(Cl)cc1 (stereo not drawn),-13,1,36,-48,-4,99*,20,14,-32,
Cc1ccc(OCC(=O)O)c(O)c1,/,/,/,/,/,1,/,/,/,
CNc1cc(C)c(C#N)c2nc3ccccc3n12,3,-1,/,-10,5,-4,/,/,/,
Cc1ccc(SC(=O)COc2ccccc2C)cc1,5,4,75*,25,49*,-6,/,/,/,XBP1 UPR conf=17
COc1ccccc1NC(=O)N1CCCC1C(=O)NCC1CCCO1 (stereo not drawn),-10,2,-6,3,0,50,25,9,-7,
CC1CCCN(CCOc2cccc(Oc3ccccc3)c2)C1 (stereo not drawn),3,-1,/,-7,-1,51,27,9,-14,
Cc1c(C(=O)NN)[nH]c2ccc([N+](=O)[O-])cc12,-5,0,0,-16,-2,5,/,/,/,
Cc1c(/C=C/C(=O)c2ccccc2)cnn1C,-12,5,-50,-24,1,-11,/,/,/,
C=CCNc1nc(C)c(CNc2c(C)cc(C)cc2C)nc1C#N,8,0,/,14,-4,5,/,/,/,
Cc1ccccc1N=Nc1c(C)[nH]n(-c2ccccc2)c1=O,/,/,15,/,/,5,/,/,/,
O=C(COC(=O)c1nc(Cl)c(Cl)c(Cl)c1Cl)NCc1ccccc1,5,4,/,5,-1,2,/,/,/,
Cc1cc(-c2ccc(C)c(S(=O)(=O)NCCCN3CCN(c4ccccc4F)CC3)c2)on1,-1,4,/,-33,-2,56*,39,13,0,
Cc1ccc2c(c1)NCC(C(=O)NC1CCCCC1)O2 (stereo not drawn),-12,0,4,-11,2,52,9,-4,-4,
SMILES,Jurkat NFkB inh,CHOP UPR activ,CHOP inhibitor,697 NFkB inh,XBP1 UPR activ,Gli-Sufu block,Gli antag conf,Gli cytotox,Wnt3a cs,others
C=CCNC(=O)c1ccccc1NC(=O)C1CCN(S(=O)(=O)c2ccc(SC)cc2)CC1,15,2,/,-7,-1,66*,10,5,-43,
CCc1ccccc1N=C1SCC(=O)N1C,7,-1,30,17,-1,2,/,/,/,
C/C(=N\Nc1ccc2nncn2n1)c1ccc(Br)s1,-2,2,3,-3,1,62*,29,25,-4,
CS(=O)(=O)N(CC(=O)O)c1cc(C(F)(F)F)ccc1Cl,8,2,/,17,1,5,/,/,/,
COc1cc2[nH]c(=O)n(Cc3ccccc3Cl)c(=O)c2cc1OC,-9,1,14,16,0,55,31,6,10,
O=C(Cn1cc(C(F)(F)F)ccc1=O)N/N=C/c1ccc(Cl)c(Cl)c1,9,0,32,-5,-2,50,17,8,-49,
O=[N+]([O-])c1ccc(/C=[N+](\[O-])[C@@H]2CCCC[C@@H]2/[N+]([O-])=C/c2ccc([N+](=O)[O-])o2)o1,9,7,/,17,-2,76*,67*,-2,21,
N#C/C(=C\c1ccc2c(c1)OCCO2)C(=O)Nc1nccs1,-2,6,/,-13,6,4,/,/,/,
COc1ccc(NC(=O)c2c(Nc3ccccc3)sc(C(=O)c3ccc(F)cc3)c2N)cc1,-3,24,43,4,4,75*,85*,35*,81*,
O=c1c2c(nc3cc(-c4ccccc4)[nH]n13)CCC2,-31,-2,/,-100,-2,-43,/,/,/,
Cc1cc(/C=C(/C#N)C(=O)Nc2ccccc2)c(C)n1-c1cccnc1,-98,3,-23,-10,1,8,/,/,/,
Cc1nc(N2CCN(C(=O)c3cnccn3)CC2)c2c3c(sc2n1)CC(C(C)(C)C)CC3 (stereo not drawn),8,8,/,-11,34*,51,22,5,2,XBP1 UPR conf=0

# Screening results from PubChem.
